Source: ChEMBL document CHEMBL1133668, “Synthesis and antiviral activity of novel anti-VZV 5-substituted uracil nucleosides with a cyclopropane sugar moiety” (J Med Chem, 2000)
Converted amounts (≈) assume the structure as drawn.

Tests used:
[1] = system: HEL; test: Tested for inhibitory activity against Varicella zoster virus(VZV) by plaque reduction assay using HEL cells; assay type: functional, cell-based; conditions: Homo sapiens
[2] = system: Vero; test: Tested for cytotoxicity in vero cells, activity is expressed as CC50.; assay type: functional; conditions: Chlorocebus sabaeus
[3] = Tested for inhibitory activity against Herpes simplex virus type-1(HSV-1), activity is expressed as IC50.; assay type: functional
[4] = system: MRC5; test: Tested for Antiherpetic activity against VZV from clinical isolates of MRC-5 cell lines.(average of six isolates); assay type: functional, cell-based; conditions: Homo sapiens
[5] = system: HEL; test: Tested for Antiherpetic activity against VZV from Kawaguchi strain in HEL cell lines.; assay type: functional, cell-based; conditions: Homo sapiens
[6] = system: MRC5; test: Tested for Antiherpetic activity against HSV-1 from Tomioka strain in MRC-5 cell lines.; assay type: functional, cell-based; conditions: Homo sapiens
How it was run: (§1)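 Plaque reduction assay in MRC-5 cells, with HSV-1 Tomioka or HSV-2 strain 186 as the challenge virus. […] MRC-5 cells came from a commercial source.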

[7] = system: MRC5; test: Tested for Antiherpetic activity against HSV-2 from 186 strain in MRC-5 cell lines.; assay type: functional, cell-based; conditions: Homo sapiens; how it was run: as §1
[8] = system: HEL; test: Tested for Antiherpetic activity against VZV from clinical isolates of HEL cell lines.(average of 11 isolates); assay type: functional, cell-based; conditions: Homo sapiens

Structure (SMILES) | IC50 [1] [µg/mL] | CC50 [2] [µg/mL] | IC50 [3] [µg/mL] | IC50 [4] [µg/mL] | IC50 [5] [µg/mL] | IC50 [6] [µg/mL] | IC50 [7] [µg/mL] | IC50 [8] [µg/mL]
Cc1cn(CC2(CO)CC2CO)c(=O)[nH]c1=O (configuration not stated) | > 100 | > 500 | > 500 |  |  |  |  | 
Nc1nc(O)c2ncn(C[C@]3(CO)C[C@H]3CO)c2n1 | 0.67 (≈ 2.53 µM) | 240 (≈ 905 µM) | 0.02 (≈ 0.0754 µM) | 0.21 (≈ 0.792 µM) | 0.67 (≈ 2.53 µM) | 0.0093 (≈ 0.0351 µM) | 0.12 (≈ 0.452 µM) | 
O=c1[nH]c(=O)n(CC2(CO)CC2CO)cc1/C=C/Cl (configuration not stated) | 0.07 (≈ 0.244 µM) | > 500 | 4.3 (≈ 15 µM) |  |  |  |  | 
O=c1[nH]c(=O)n(CC2(CO)CC2CO)cc1F (configuration not stated) | > 100 | > 500 | > 500 |  |  |  |  | 
O=c1[nH]c(=O)n([C@@H]2O[C@H](CO)[C@@H](O)[C@H]2O)cc1/C=C/Br |  |  |  | 0.00031 (≈ 0.000888 µM) |  | 0.14 (≈ 0.401 µM) |  | 
O=c1[nH]c(=O)n(CC2(CO)CC2CO)cc1Br (configuration not stated) | 97 (≈ 318 µM) | > 500 | 215 (≈ 705 µM) |  |  |  |  | 
O=c1[nH]c(=O)n(CC2(CO)CC2CO)cc1/C=C/I (configuration not stated) | 0.054 (≈ 0.143 µM) | 330 (≈ 873 µM) | 24.6 (≈ 65.1 µM) |  |  |  |  | 
O=c1ccn(CC2(CO)CC2CO)c(=O)[nH]1 (configuration not stated) | > 100 | > 500 | > 500 |  |  |  |  | 
O=c1[nH]c(=O)n(CC2(CO)CC2CO)cc1Cl (configuration not stated) | > 100 | > 500 | 295 (≈ 1130 µM) |  |  |  |  | 
O=c1[nH]c(=O)n(CC2(CO)CC2CO)cc1/C=C/Br (configuration not stated) | 0.027 (≈ 0.0815 µM) | > 500 | 14.5 (≈ 43.8 µM) | 0.035 (≈ 0.106 µM) | 0.027 (≈ 0.0815 µM) | 0.77 (≈ 2.33 µM) | > 100 | 0.097 (≈ 0.293 µM)
C#Cc1cn(CC2(CO)CC2CO)c(=O)[nH]c1=O (configuration not stated) | > 100 | > 500 | 310 (≈ 1240 µM) |  |  |  |  | 
O=c1[nH]c(=O)n(CC2(CO)CC2CO)cc1I (configuration not stated) | 9.3 (≈ 26.4 µM) | > 500 | 90 (≈ 256 µM) |  |  |  |  | 
Nc1nc2c(ncn2COCCO)c(=O)[nH]1 [ACYCLOVIR] |  | 820 (≈ 3640 µM) | 0.81 (≈ 3.6 µM) |  |  | 0.29 (≈ 1.29 µM) | 0.25 (≈ 1.11 µM) | 
Nc1nc(O)c2ncn(CCC(CO)CO)c2n1 [PENCICLOVIR] |  |  |  |  | 5.6 (≈ 22.1 µM) | 0.54 (≈ 2.13 µM) | 1.2 (≈ 4.74 µM) | 10 (≈ 39.5 µM)
